{"source": "ChEMBL document CHEMBL2040808", "about": "“Design, synthesis, and in vitro activity of novel 2'-O-substituted 15-membered azalides” (J Med Chem, 2012)", "key": {"Streptococcus pneumoniae": {"system": "Streptococcus pneumoniae", "assay": "Antibacterial activity against Streptococcus pneumoniae isolate SP030 by broth microdilution method", "assay_type": "functional", "how_it_was_run": "(§1)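 Standard broth microdilution MIC against macrolide-sensitive strains. For streptococci, 5% horse serum replaced lysed horse blood in the broth, and inocula were grown on Columbia agar with 5% sheep blood. S. aureus was grown on Mueller–Hinton agar.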"}, "Streptococcus pyogenes": {"system": "Streptococcus pyogenes", "assay": "Antibacterial activity against Streptococcus pyogenes isolate 3565 by broth microdilution method", "assay_type": "functional", "how_it_was_run": "as §1"}, "[1]": {"assay": "Aqueous solubility of the compound at pH 4", "assay_type": "physicochemical"}, "Plasmodium falciparum [2]": {"system": "Plasmodium falciparum", "assay": "Antimalarial activity against chloroquine-sensitive Plasmodium falciparum 3D7A infected in type A rhesus-positive human erythrocytes assessed as [3H]hypoxanthine incorporation after 48 hrs by scintillation counting", "assay_type": "functional, organism-based", "how_it_was_run": "(§2)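 Modified semiautomated microdilution: compounds dissolved in DMSO, diluted in RPMI 1640 with 10% v/v human plasma, serial 1:2 dilutions in triplicate. Infected erythrocytes at 3% hematocrit, 0.25−0.55% parasitemia. [3H]hypoxanthine at 12.5−16 μCi/mL final. Incubated 48 h, 37 °C, in 5% O2/3% CO2/92% N2. Harvested on fiberglass strips, scintillation counted. IC50 by nonlinear regression of concentration−response curves.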"}, "[3]": {"assay": "Selectivity ratio of IC50 for human HepG2 cells to IC50 for chloroquine-sensitive Plasmodium falciparum 3D7A", "settings": "HepG2 cells versus Plasmodium falciparum 3D7A"}, "Staphylococcus aureus": {"system": "Staphylococcus aureus", "assay": "Antibacterial activity against Staphylococcus aureus ATCC 13709 by broth microdilution method", "assay_type": "functional", "how_it_was_run": "as §1"}, "HepG2": {"system": "HepG2", "assay": "Cytotoxicity against human HepG2 cells after 24 hrs by MTS assay", "assay_type": "cell-based", "settings": "HepG2, 24 h", "how_it_was_run": "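Hep G2 cells were kept in RPMI 1640 with 10% FBS at 37 °C and 5% CO2. Wells held 50000 cells and received 1:2 serial dilutions of compound (DMSO stock diluted in medium) for 24 h. MTS reagent was then added for 2 h, absorbance was read at 490 nm, and IC50 was taken from response curves.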"}, "Plasmodium falciparum [4]": {"system": "Plasmodium falciparum", "assay": "Antimalarial activity against chloroquine-resistant Plasmodium falciparum W2 infected in type A rhesus-positive human erythrocytes assessed as [3H]hypoxanthine incorporation after 48 hrs by scintillation counting", "assay_type": "functional, organism-based", "how_it_was_run": "as §2"}, "Plasmodium falciparum [5]": {"system": "Plasmodium falciparum", "assay": "Ratio of IC50 for azithromycin to compound IC50 for chloroquine-sensitive Plasmodium falciparum 3D7A infected in type A rhesus-positive human erythrocytes assessed as [3H]hypoxanthine incorporation after 48 hrs by scintillation counting", "assay_type": "functional"}, "Plasmodium falciparum [6]": {"system": "Plasmodium falciparum", "assay": "Ratio of IC50 for azithromycin to compound IC50 for chloroquine-resistant Plasmodium falciparum W2 infected in type A rhesus-positive human erythrocytes assessed as [3H]hypoxanthine incorporation after 48 hrs by scintillation counting", "assay_type": "functional"}, "[7]": {"assay": "Selectivity ratio of IC50 for human HepG2 cells to IC50 for chloroquine-sensitive Plasmodium falciparum 3D7A", "assay_type": "ADME, cell-based", "settings": "HepG2 cells versus Plasmodium falciparum 3D7A, read-out: Ratio IC50", "how_it_was_run": "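Selectivity is the HepG2 IC50 divided by the P. falciparum IC50. For HepG2, 50000 cells per well in RPMI 1640 with 10% FBS were exposed to 1:2 serial dilutions for 24 h at 37 °C, 5% CO2. MTS was added for 2 h and absorbance read at 490 nm. Parasite IC50 came from the 48 h [3H]hypoxanthine assay.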"}}}
{"molecule": "CC[C@H]1OC(=O)[C@H](C)[C@@H](O[C@H]2C[C@@](C)(OC)[C@@H](O)[C@H](C)O2)[C@H](C)[C@@H](O[C@@H]2O[C@H](C)C[C@H](N(C)C)[C@H]2OCCCNc2ccnc3cc(Cl)ccc23)[C@](C)(O)C[C@@H](C)CN(C)[C@H](C)[C@@H](O)[C@]1(C)O", "values": [{"measurement": "MIC", "setting": "Streptococcus pneumoniae", "result": 64, "unit": "µg/mL"}, {"measurement": "MIC", "setting": "Streptococcus pyogenes", "result": 64, "unit": "µg/mL"}, {"measurement": "solubility", "setting": "[1]", "result": "> 10000", "unit": "µg/mL"}, {"measurement": "IC50", "setting": "Plasmodium falciparum [2]", "result": 21, "unit": "nM"}, {"measurement": "selectivity ratio", "setting": "[3]", "result": 132}, {"measurement": "MIC", "setting": "Staphylococcus aureus", "result": "> 64", "unit": "µg/mL"}, {"measurement": "IC50", "setting": "HepG2", "result": 45000, "unit": "nM"}, {"measurement": "IC50", "setting": "Plasmodium falciparum [4]", "result": 10, "unit": "nM"}, {"measurement": "Ratio IC50", "setting": "Plasmodium falciparum [5]", "result": 3}, {"measurement": "Ratio IC50", "setting": "Plasmodium falciparum [6]", "result": 3}, {"measurement": "selectivity ratio", "setting": "[7]", "result": 132}]}
{"molecule": "CC[C@H]1OC(=O)[C@H](C)[C@@H](O[C@H]2C[C@@](C)(OC)[C@@H](O)[C@H](C)O2)[C@H](C)[C@@H](O[C@@H]2O[C@H](C)C[C@H](N(C)C)[C@H]2OCCCNCc2ccc3ccccc3n2)[C@](C)(O)C[C@@H](C)CN(C)[C@H](C)[C@@H](O)[C@]1(C)O", "values": [{"measurement": "MIC", "setting": "Streptococcus pneumoniae", "result": "> 64", "unit": "µg/mL"}, {"measurement": "MIC", "setting": "Streptococcus pyogenes", "result": "> 64", "unit": "µg/mL"}, {"measurement": "solubility", "setting": "[1]", "result": "> 10000", "unit": "µg/mL"}, {"measurement": "IC50", "setting": "Plasmodium falciparum [2]", "result": 227, "unit": "nM"}, {"measurement": "selectivity ratio", "setting": "[3]", "result": 132}, {"measurement": "MIC", "setting": "Staphylococcus aureus", "result": "> 64", "unit": "µg/mL"}, {"measurement": "IC50", "setting": "HepG2", "result": 30000, "unit": "nM"}, {"measurement": "IC50", "setting": "Plasmodium falciparum [4]", "result": 55, "unit": "nM"}, {"measurement": "Ratio IC50", "setting": "Plasmodium falciparum [5]", "result": 3}, {"measurement": "Ratio IC50", "setting": "Plasmodium falciparum [6]", "result": 3}, {"measurement": "selectivity ratio", "setting": "[7]", "result": 132}]}
{"molecule": "CC[C@H]1OC(=O)[C@H](C)[C@@H](O[C@H]2C[C@@](C)(OC)[C@@H](O)[C@H](C)O2)[C@H](C)[C@@H](O[C@@H]2O[C@H](C)C[C@H](N(C)C)[C@H]2OCCCNCc2ccnc3ccccc23)[C@](C)(O)C[C@@H](C)CN(C)[C@H](C)[C@@H](O)[C@]1(C)O", "values": [{"measurement": "MIC", "setting": "Streptococcus pneumoniae", "result": "> 64", "unit": "µg/mL"}, {"measurement": "MIC", "setting": "Streptococcus pyogenes", "result": "> 64", "unit": "µg/mL"}, {"measurement": "solubility", "setting": "[1]", "result": "> 10000", "unit": "µg/mL"}, {"measurement": "IC50", "setting": "Plasmodium falciparum [2]", "result": 141, "unit": "nM"}, {"measurement": "selectivity ratio", "setting": "[3]", "result": 132}, {"measurement": "MIC", "setting": "Staphylococcus aureus", "result": "> 64", "unit": "µg/mL"}, {"measurement": "IC50", "setting": "HepG2", "result": 45000, "unit": "nM"}, {"measurement": "IC50", "setting": "Plasmodium falciparum [4]", "result": 78, "unit": "nM"}, {"measurement": "Ratio IC50", "setting": "Plasmodium falciparum [5]", "result": 3}, {"measurement": "Ratio IC50", "setting": "Plasmodium falciparum [6]", "result": 3}, {"measurement": "selectivity ratio", "setting": "[7]", "result": 132}]}
{"molecule": "CC[C@H]1OC(=O)[C@H](C)[C@@H](O[C@H]2C[C@@](C)(OC)[C@@H](O)[C@H](C)O2)[C@H](C)[C@@H](O[C@@H]2O[C@H](C)C[C@H](N(C)C)[C@H]2OCCCNCc2cnc3ccccc3c2)[C@](C)(O)C[C@@H](C)CN(C)[C@H](C)[C@@H](O)[C@]1(C)O", "values": [{"measurement": "MIC", "setting": "Streptococcus pneumoniae", "result": "> 64", "unit": "µg/mL"}, {"measurement": "MIC", "setting": "Streptococcus pyogenes", "result": "> 64", "unit": "µg/mL"}, {"measurement": "solubility", "setting": "[1]", "result": "> 10000", "unit": "µg/mL"}, {"measurement": "IC50", "setting": "Plasmodium falciparum [2]", "result": 228, "unit": "nM"}, {"measurement": "selectivity ratio", "setting": "[3]", "result": 88}, {"measurement": "MIC", "setting": "Staphylococcus aureus", "result": "> 64", "unit": "µg/mL"}, {"measurement": "IC50", "setting": "HepG2", "result": 20000, "unit": "nM"}, {"measurement": "IC50", "setting": "Plasmodium falciparum [4]", "result": 46, "unit": "nM"}, {"measurement": "Ratio IC50", "setting": "Plasmodium falciparum [5]", "result": 3}, {"measurement": "Ratio IC50", "setting": "Plasmodium falciparum [6]", "result": 3}, {"measurement": "selectivity ratio", "setting": "[7]", "result": 88}]}
{"molecule": "CC[C@H]1OC(=O)[C@H](C)[C@@H](O[C@H]2C[C@@](C)(OC)[C@@H](O)[C@H](C)O2)[C@H](C)[C@@H](O[C@@H]2O[C@H](C)C[C@H](N(C)C)[C@H]2OCCCN(C)Cc2cnc3ccccc3c2)[C@](C)(O)C[C@@H](C)CN(C)[C@H](C)[C@@H](O)[C@]1(C)O", "values": [{"measurement": "MIC", "setting": "Streptococcus pneumoniae", "result": "> 64", "unit": "µg/mL"}, {"measurement": "MIC", "setting": "Streptococcus pyogenes", "result": "> 64", "unit": "µg/mL"}, {"measurement": "solubility", "setting": "[1]", "result": "> 10000", "unit": "µg/mL"}, {"measurement": "IC50", "setting": "Plasmodium falciparum [2]", "result": 466, "unit": "nM"}, {"measurement": "selectivity ratio", "setting": "[3]", "result": 49}, {"measurement": "MIC", "setting": "Staphylococcus aureus", "result": "> 64", "unit": "µg/mL"}, {"measurement": "IC50", "setting": "HepG2", "result": 23000, "unit": "nM"}, {"measurement": "IC50", "setting": "Plasmodium falciparum [4]", "result": 47, "unit": "nM"}, {"measurement": "Ratio IC50", "setting": "Plasmodium falciparum [5]", "result": 3}, {"measurement": "Ratio IC50", "setting": "Plasmodium falciparum [6]", "result": 3}, {"measurement": "selectivity ratio", "setting": "[7]", "result": 49}]}
